ChEMBL document CHEMBL1123571, “[(6,7-Dichlorobenzo[b]thien-5-yl)oxy]acetic acids and 1,1-dioxides. 1. A structurally novel class of diuretics with hypotensive activity” (1987)
Several values for one entry are separate records, joined by “and”; a condition that tells them apart may be missing. Equal entries are not always repeated.

How the values were obtained:
[1] = system: Rattus norvegicus; assay: Hypotensive activity was determined in Spontaneously hypertensive rats (SHR) and initial blood pressure was determined at 50 mg/kg oral dose; format: functional
[2] = system: Mus musculus; assay: Diuretic activity in saline loaded mice, activity is expressed as the sodium present in urine as mean milli equivalent/kg per 5 hr at 64 mg/kg oral dose; format: functional
Summary of the method: (§1)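 Male CD-1 mice (18–24 g), 10 per treatment group, housed five per metabolic cage. Compound was given orally in 1% saline at 10 mL/kg, with a vehicle control group. Pooled urine was analysed for sodium by flame photometry. Values are mean mequiv/kg over 0–5 h.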

[3] = system: Rattus norvegicus; assay: Hypotensive activity was determined in Spontaneously hypertensive rats (SHR) and peak decrease in systolic blood pressure on third day,2h post administration of 50 mg/kg oral dose was determined; format: functional, Artery
Summary of the method: (§2)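 Okamoto-Aoki spontaneously hypertensive rats were dosed orally every day with compound suspended in distilled water with Tween 80. Systolic BP was taken by tail-cuff plethysmography on day 1 (predose, 2 h), day 3 (predose, 2 h) and day 5 (predose, 2 and 4 h). The value is the peak fall at day 3, 2 h postdose, ± SEM. Four rats were used in the screen and 4–8 per dose in dose-response.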

[4] = system: Mus musculus; assay: Compound was tested for diuretic activity in saline loaded mice, activity is expressed as the sodium present in urine as mean milli equivalent/kg per 5 hr at 128 mg/kg oral dose; format: functional; summary of the method: as §1
[5] = system: Mus musculus; assay: Compound was tested for diuretic activity in saline loaded mice, activity is expressed as the sodium present in urine as mean milli equivalent/kg per 5 hr at 32 mg/kg oral dose; format: functional; summary of the method: as §1
[6] = system: Rattus norvegicus; assay: Hypotensive activity was determined in Spontaneously hypertensive rats (SHR) and peak decrease in systolic blood pressure on third day,2h post administration of 30 mg/kg oral dose was determined; format: functional, Artery; summary of the method: as §2
[7] = system: Rattus norvegicus; assay: Hypotensive activity was determined in Spontaneously hypertensive rats (SHR) and initial blood pressure was determined at 10 mg/kg oral dose; format: functional
[8] = system: Rattus norvegicus; assay: Hypotensive activity was determined in Spontaneously hypertensive rats (SHR) and initial blood pressure was determined at 30 mg/kg oral dose; format: functional
[9] = system: Rattus norvegicus; assay: Hypotensive activity was determined in Spontaneously hypertensive rats (SHR) and peak decrease in systolic blood pressure on third day,2h post administration of 10 mg/kg oral dose was determined; format: functional, Artery; summary of the method: as §2
[10] = system: Mus musculus; assay: Compound was tested for diuretic activity in saline loaded mice, activity is expressed as the sodium present in urine as mean milli equivalent/kg per 5 hr at 16 mg/kg oral dose; format: functional; summary of the method: as §1
[11] = system: Rattus norvegicus; assay: Hypotensive activity was determined in Spontaneously hypertensive rats (SHR) and peak decrease in systolic blood pressure on third day,2h post administration of 3 mg/kg oral dose was determined; format: functional, Artery; summary of the method: as §2
[12] = system: Rattus norvegicus; assay: Hypotensive activity was determined in Spontaneously hypertensive rats (SHR) and initial blood pressure was determined at 3 mg/kg oral dose; format: functional
[13] = system: Rattus norvegicus; assay: Hypotensive activity after 10 mg/kg oral dose in rats (Change in blood pressure after treatment (day/hours)); format: functional
Summary of the method: (§3)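 Grollman renal hypertension (one kidney, one wrap) in male Sprague-Dawley rats. Under pentobarbital (50 mg/kg ip) the right kidney was removed and silk sutures were tied around both poles of the left kidney. After 3 weeks, rats with systolic BP >150 mmHg were selected. Oral dosing followed. Systolic BP was measured by tail-cuff plethysmography as day/hour readings, and the change was taken against the initial pressure.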

[14] = species: Rattus norvegicus; assay: Initial blood pressure before treatment; format: functional; summary of the method: as §3
[15] = system: Rattus norvegicus; assay: Hypotensive activity was determined in Spontaneously hypertensive rats (SHR) and initial blood pressure was determined at 25 mg/kg oral dose; format: functional
[16] = system: Rattus norvegicus; assay: Hypotensive activity was determined in Spontaneously hypertensive rats (SHR) and peak decrease in systolic blood pressure on third day,2h post administration of 25 mg/kg oral dose was determined; format: functional, Artery; summary of the method: as §2
[17] = system: Rattus norvegicus; assay: Hypotensive activity was determined in Spontaneously hypertensive rats (SHR) and peak decrease in systolic blood pressure on third day,2h post administration of 1 mg/kg oral dose was determined; format: functional, Artery; summary of the method: as §2
[18] = system: Rattus norvegicus; assay: Hypotensive activity was determined in Spontaneously hypertensive rats (SHR) and initial blood pressure was determined at 1 mg/kg oral dose; format: functional
[19] = system: Rattus norvegicus; assay: Hypotensive activity after 50 mg/kg oral dose in rats (Change in blood pressure after treatment (day/hours)); format: functional; summary of the method: as §3
[20] = species: Rattus norvegicus; assay: Change in blood pressure (Initial blood pressure- Post drug blood pressure); format: functional; summary of the method: as §3

Compound | Initial blood pressure [1] [mmHg] | mequiv of Na+/kg [2] | Change in BP [3] [mmHg] | other results
CCC(=O)c1cc2cc(OCC(=O)O)c(Cl)c(Cl)c2s1 | 173 | 1.18 0-5h | -1 | –
CC(=O)c1cc2cc(OCC(=O)O)c(Cl)c(Cl)c2s1 | 199 | 1.16 0-5h | -28 | –
CC(C)C1=Cc2cc(OCC(=O)O)c(Cl)c(Cl)c2S1(=O)=O | 192 | 2.58 0-5h | -33 | mequiv of Na+/kg [4]: 5.32 0-5h; mequiv of Na+/kg [5]: 0.88 0-5h
CC(C)CC1=Cc2cc(OCC(=O)O)c(Cl)c(Cl)c2S1(=O)=O | 176 | 3.24 0-5h | -14 | –
O=C(O)COc1cc2ccsc2c(Cl)c1Cl | 201 | 1 0-5h | 2 | –
O=C(O)COc1cc2c(c(Cl)c1Cl)S(=O)(=O)C1=C2CCCC1 | 179 | 0 0-5h | -8 | –
CCCCc1cc2cc(OCC(=O)O)c(Cl)c(Cl)c2s1 | 173 | 0.88 0-5h | -47 | Change in BP [6]: -16 mmHg; Initial blood pressure [7]: 171 mmHg; Initial blood pressure [8]: 173 mmHg; Change in BP [9]: -17 mmHg
Cc1csc2c(Cl)c(Cl)c(OCC(=O)O)cc12 | 203 | 0.8 0-5h | -12 | –
O=C(O)COc1cc2c(c(Cl)c1Cl)S(=O)(=O)C=C2 | 201 | 0.33 0-5h | -3 | –
CC(C)c1cc2cc(OCC(=O)O)c(Cl)c(Cl)c2s1 | 179 | 2.52 0-5h | -41 | Change in BP [6]: -32 mmHg; Initial blood pressure [7]: 178 mmHg; Initial blood pressure [8]: 195 mmHg; Change in BP [9]: -14 mmHg; mequiv of Na+/kg [5]: 1.64 0-5h; mequiv of Na+/kg [10]: 1.24 0-5h
O=C(O)COc1cc2c(c(Cl)c1Cl)S(=O)(=O)C(C1CCCCC1)=C2 | 202 | 1.25 0-5h | -43 | Change in BP [6]: -30 mmHg; Change in BP [11]: -32 mmHg; Initial blood pressure [12]: 187 mmHg; Initial blood pressure [8]: 167 mmHg
CCCc1cc2cc(OCC(=O)O)c(Cl)c(Cl)c2s1 | 181 | 1.74 0-5h | -1 | –
CCCC1=Cc2cc(OCC(=O)O)c(Cl)c(Cl)c2S1(=O)=O | – | 3.13 0-5h | – | mequiv of Na+/kg [4]: 4.99 0-5h; Change in BP [6]: -64 mmHg; Change in BP [11]: -52 mmHg; Post drug blood pressure [13]: 135 mmHg and 156 mmHg and 153 mmHg and 167 mmHg; Initial blood pressure [12]: 205 mmHg; Initial blood pressure [8]: 202 mmHg; mequiv of Na+/kg [5]: 1.79 0-5h; mequiv of Na+/kg [10]: 1.06 0-5h; Initial blood pressure [14]: 166 mmHg
CCc1cc2cc(OCC(=O)O)c(Cl)c(Cl)c2s1 | – | 2.07 0-5h | – | Initial blood pressure [15]: 176 mmHg; Initial blood pressure [7]: 185 mmHg; Change in BP [16]: -13 mmHg; Change in BP [9]: -21 mmHg; mequiv of Na+/kg [5]: 1.51 0-5h; mequiv of Na+/kg [10]: 0.74 0-5h
CCCCC1=Cc2cc(OCC(=O)O)c(Cl)c(Cl)c2S1(=O)=O | 185 | 2.42 0-5h | -24 | –
CC1=C(C)S(=O)(=O)c2c1cc(OCC(=O)O)c(Cl)c2Cl | 165 | 0.92 0-5h | -17 | –
O=C(O)COc1cc2cc(CO)sc2c(Cl)c1Cl | 199 | 1.23 0-5h | -5 | –

Compound | Initial blood pressure [1] [mmHg] | mequiv of Na+/kg [2] | Change in BP [3] [mmHg] | other results
CC1=Cc2cc(OCC(=O)O)c(Cl)c(Cl)c2S1(=O)=O | 180 | 4.34 0-5h | -25 | mequiv of Na+/kg [4]: 6.36 0-5h; mequiv of Na+/kg [5]: 2.11 0-5h; mequiv of Na+/kg [10]: 1.33 0-5h
CCC1=Cc2cc(OCC(=O)O)c(Cl)c(Cl)c2S1(=O)=O | 213 | 3.35 0-5h | -8 | mequiv of Na+/kg [4]: 6.51 0-5h; mequiv of Na+/kg [5]: 1.84 0-5h; mequiv of Na+/kg [10]: 0.66 0-5h
O=C(O)COc1cc2c3c(sc2c(Cl)c1Cl)CCCC3 | 177 | 0.45 0-5h | -12 | –
O=C(O)COc1cc2cc(C3CCCCC3)sc2c(Cl)c1Cl | 178 | 1.6 0-5h | 2 | –
Cc1sc2c(Cl)c(Cl)c(OCC(=O)O)cc2c1C | 192 | 0.13 0-5h | -37 | –
O=C(O)COc1cc2c(c(Cl)c1Cl)S(=O)(=O)C(C1CCCC1)=C2 | 180 | 1.79 0-5h | -17 | –
O=C(O)COc1cc2cc(C3CCCC3)sc2c(Cl)c1Cl | 193 | 1.3 0-5h | -31 | –
CC(C)(O)c1cc2cc(OCC(=O)O)c(Cl)c(Cl)c2s1 | 193 | 4.4 0-5h | -25 | mequiv of Na+/kg [4]: 6.24 0-5h; mequiv of Na+/kg [5]: 2.21 0-5h; mequiv of Na+/kg [10]: 0.53 0-5h
CCC(O)c1cc2cc(OCC(=O)O)c(Cl)c(Cl)c2s1 (stereo unspecified) | 166 | 3.89 0-5h | -22 | –
CC(O)c1cc2cc(OCC(=O)O)c(Cl)c(Cl)c2s1 (stereo unspecified) | 183 | 2.86 0-5h | -7 | –
CC(O)C1=Cc2cc(OCC(=O)O)c(Cl)c(Cl)c2S1(=O)=O (stereo unspecified) | 176 | 0.43 0-5h | -9 | –
Cc1cc2cc(OCC(=O)O)c(Cl)c(Cl)c2s1 | 215 | 1.16 0-5h | -51 | Initial blood pressure [7]: 196 mmHg; Change in BP [11]: -37 mmHg; Change in BP [17]: -42 mmHg; Initial blood pressure [12]: 173 mmHg; Initial blood pressure [18]: 177 mmHg; Change in BP [9]: -33 mmHg
CC(C)Cc1cc2cc(OCC(=O)O)c(Cl)c(Cl)c2s1 | 176 | 1.29 0-5h | 4 | –
C=C(CC)C(=O)c1ccc(OCC(=O)O)c(Cl)c1Cl [ETHACRYNIC ACID] | – | 4.14 0-5h | – | –
NS(=O)(=O)c1cc2c(cc1Cl)NCNS2(=O)=O [HYDROCHLOROTHIAZIDE] | 188 | – | -26 | Post drug blood pressure [19]: 156 mmHg and 133 mmHg and 148 mmHg and 150 mmHg; Delta blood pressure [20]: -18 mmHg [middle of 4 runs]; Initial blood pressure [14]: 168 mmHg
O=C(O)COc1ccc(C(=O)c2cccs2)c(Cl)c1Cl [TICRYNAFEN] | 200 | 3.31 0-5h | -14 | –
